From PMC8418994 (Structure (London, England : 1993), 2021)

Tests used:
PPARγ LBD = molecular target: T1, PPARγ LBD (Homo sapiens, UniProt P37231); test: TR-FRET fluorescent tracer ligand displacement assay; format: binding
T1 sequence (P37231 203-477 isoform P37231-2): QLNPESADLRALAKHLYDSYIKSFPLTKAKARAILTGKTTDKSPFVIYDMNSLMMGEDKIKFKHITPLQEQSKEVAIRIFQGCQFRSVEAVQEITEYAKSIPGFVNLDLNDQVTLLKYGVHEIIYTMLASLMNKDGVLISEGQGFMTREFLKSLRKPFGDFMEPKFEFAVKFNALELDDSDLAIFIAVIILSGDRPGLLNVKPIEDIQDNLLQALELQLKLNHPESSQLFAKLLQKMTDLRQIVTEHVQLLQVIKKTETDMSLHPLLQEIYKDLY

[Y473E]-PPARγ LBD [1] = Isothermal titration calorimetry; format: binding, human; settings: ITC at 25°C; Figure S7; in words
Procedure, shortened: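 Human PPARγ LBD Y473E mutant (residues 203–477), expressed His-tagged in E. coli BL21(DE3), purified by Ni-NTA and gel filtration. Protein at 30 μM in the cell; test compound at 300 μM in the syringe. Both in 20 mM potassium phosphate pH 7.4, 50 mM KCl, 5 mM TCEP, 0.5 mM EDTA, 0.17% DMSO. A 0.4 μL pre-injection, then nineteen 2 μL injections at 25°C, stirring 1200 rpm.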

[Y473E]-PPARγ LBD [2] = TR-FRET coregulator interaction assay; format: biochemical, human

Structure (SMILES) | Ki (PPARγ LBD) | binding affinity to [Y473E]-PPARγ LBD ([Y473E]-PPARγ LBD [1]) | concentration-dependent effect on interaction of the TRAP220/MED1 coactivator peptide ([Y473E]-PPARγ LBD [2])
Cc1oc(-c2ccccc2)nc1CCC(=O)c1ccc(CC2SC(=O)NC2=O)cc1 (stereo not drawn) [darglitazone] | ≤ 1 nM |  | 
CN(CCOc1ccc(C[C@H](Nc2ccccc2C(=O)c2ccccc2)C(=O)O)cc1)c1ccccn1 [GW1929] |  | reasonably high affinity | essentially no concentration-dependent effect
